Source: ChEMBL document CHEMBL2010764, “Novel alkynylphosphonate analogue of calcitriol with potent antiproliferative effects in cancer cells and lack of calcemic activity” (ACS Med Chem Lett, 2011)
pIC50: −log10 of the molar value. Active and inactive are the calls of the source. No cut-off for these calls is given here.

What was measured:
T98G [1] = assay: Antiproliferative activity against human T98G cells assessed as decrease in cell number after 72 hrs by WST assay; assay type: functional, cell-based
How it was run: (§1)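 Cells exposed to the test agent or isopropanol vehicle over 72 h, across 0.1–100 nM; proliferation expressed as percentage of vehicle. Experiments repeated at least three times per cell line; one-way ANOVA with Bonferroni post-test.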

T98G [2] = assay: Antiproliferative activity against human T98G cells harboring plasmid silencing VDR assessed as decrease in cell number at 10 nM after 72 hrs by WST assay; assay type: functional, cell-based
How it was run: (§2)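 T98G cells transfected with VDR-silencing shRNA plasmid or scrambled shRNA plasmid. 48 h after transfection, treated with 10 nM agent or vehicle, then counted 72 h after treatment. Triplicate wells, three independent experiments; mean ± SE. VDR knockdown was checked on lysates taken 48 h after transfection with 2 or 4 μg plasmid.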

Mus musculus [3] = assay: Toxicity in CF1 mouse assessed as morphological alterations in kidney at 5 to 20 ug/kg, ip qd for 5 days measured after 15 days; assay type: organism-based; settings: in vivo, 360 h
How it was run: (§3)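 Mice dosed intraperitoneally once daily for 5 days at 5 or 20 μg/kg in isopropanol vehicle. Liver, duodenum, lungs and kidneys were inspected visually for macroscopic morphological alterations after treatment.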

Mus musculus [4] = assay: Hypercalcemic activity in CF1 mouse assessed as increase in plasma calcium level at 5 ug/kg, ip qd for 5 days measured after 96 hrs; assay type: functional, organism-based
How it was run: (§4)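 Mice (n = 5/group) received daily intraperitoneal injections of agent or isopropanol vehicle at 5 or 20 μg/kg body weight for 5 days. Blood was taken before dosing (0 h) and at 24, 48, 72 and 96 h. Plasma calcium was read by Arsenazo III absorbance. Means ± SE; experiment repeated twice.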

Mus musculus [5] = assay: Toxicity in CF1 mouse assessed as morphological alterations in duodenum at 5 to 20 ug/kg, ip qd for 5 days measured after 15 days; assay type: organism-based; settings: in vivo, 360 h; how it was run: as §3
HN12 = assay: Antiproliferative activity against human HN12 cells assessed as decrease in cell number at 1 nM after 72 hrs by hemocytometeric analysis; assay type: functional, cell-based; how it was run: as §1
T47D = assay: Antiproliferative activity against human T47D cells assessed as decrease in cell number after 72 hrs by WST assay; assay type: functional, cell-based
Mus musculus [6] = assay: Toxicity in CF1 mouse assessed as mortality at 20 ug/kg, ip qd for 5 days; assay type: organism-based; settings: in vivo, 0.02 mg/kg, 120 h
How it was run: (§5)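 Mice in three groups (n = 5/group) received daily intraperitoneal injections of test agent, calcitriol, or isopropanol vehicle at 5 or 20 μg/kg body weight for 5 days. Survival was followed through the examination period, with blood sampled before dosing and at 24, 48, 72 and 96 h for plasma calcium (Arsenazo III absorbance). Liver, duodenum, lungs and kidneys were inspected macroscopically.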

T98G [7] = assay: Antiproliferative activity against human T98G cells harboring scrambled shRNA assessed as decrease in cell number at 10 nM after 72 hrs by WST assay; assay type: functional, cell-based; how it was run: as §2
LM3 = assay: Antiproliferative activity against mouse LM3 cells assessed as decrease in cell survival at 0.1 to 100 nM after 72 hrs by WST1 assay; assay type: functional, cell-based; how it was run: as §1
HCT-116 = assay: Antiproliferative activity against human HCT116 cells assessed as decrease in cell survival at 0.1 to 100 nM after 72 hrs by WST1 assay; assay type: functional, cell-based; how it was run: as §1
SVEC vGPCR (Mouse) = assay: Antiproliferative activity against mouse SVEC vGPCR cells assessed as decrease in cell number after 72 hrs by WST assay
[8] = Antiproliferative activity against mouse LM05e cells assessed as decrease in cell number after 72 hrs by WST assay; assay type: functional, cell-based
Mus musculus [9] = assay: Toxicity in CF1 mouse assessed as morphological alterations in lung at 5 to 20 ug/kg, ip qd for 5 days measured after 15 days; assay type: organism-based; settings: in vivo, 360 h; how it was run: as §3
Mus musculus [10] = assay: Toxicity in CF1 mouse assessed as mortality at 5 ug/kg, ip qd for 5 days; assay type: organism-based; settings: in vivo, 0.005 mg/kg, 120 h; how it was run: as §5
Mus musculus [11] = assay: Hypercalcemic activity in CF1 mouse assessed as increase in plasma calcium level at 20 ug/kg, ip qd for 5 days measured after 96 hrs; assay type: functional, organism-based; how it was run: as §4
[12] = Antiproliferative activity against human HN12 cells assessed as decrease in cell number after 72 hrs by WST assay; assay type: functional, cell-based; settings: HN12, 72 h
Mus musculus [13] = assay: Toxicity in CF1 mouse assessed as morphological alterations in liver at 5 to 20 ug/kg, ip qd for 5 days measured after 15 days; assay type: organism-based; settings: in vivo, 360 h; how it was run: as §3
Mus musculus [14] = assay: Hypercalcemic activity in CF1 mouse assessed as increase in plasma calcium level at 5 to 20 ug/kg, ip qd for 5 days measured after 96 hrs; assay type: functional, organism-based; how it was run: as §4
Mus musculus [15] = assay: Toxicity in CF1 mouse assessed as mortality at 5 to 20 ug/kg, ip qd for 5 days; assay type: organism-based; settings: in vivo, 120 h; how it was run: as §5
[16] = AUC in mouse at 5 ug/kg; assay type: ADME, organism-based; settings: plasma, 0.005 mg/kg
[17] = Cmax in mouse at 5 ug/kg; assay type: ADME, organism-based; set-up: dose 5 ug/kg; settings: in vivo, 0.005 mg/kg

C=C1/C(=C\C=C2/CCC[C@]3(C)[C@@H]([C@H](C)CC#CP(=O)(OCC)OCC)CC[C@@H]23)C[C@@H](O)C[C@@H]1O
pIC50 (T98G [1]): 7.44
Activity (T98G [2]): Active
Activity (Mus musculus [3]): Non-toxic
Activity (Mus musculus [4]): inactive
Activity (Mus musculus [5]): Non-toxic
Activity (HN12): Active
pIC50 (T47D): 8.32
Activity (Mus musculus [6]): Non-toxic
Activity (T98G [7]): Active
Activity (LM3): inactive
Activity (HCT-116): inactive
pIC50 (SVEC vGPCR (Mouse)): 6.95
pIC50 [8]: 8.77
Activity (Mus musculus [9]): Non-toxic
Activity (Mus musculus [10]): Non-toxic
Activity (Mus musculus [11]): inactive
pIC50 [12]: 7.65
Activity (Mus musculus [13]): Non-toxic

C=C1/C(=C\C=C2/CCC[C@]3(C)[C@@H]([C@H](C)CCCC(C)(C)O)CC[C@@H]23)C[C@@H](O)C[C@@H]1O [CALCITRIOL]
Activity (Mus musculus [14]): Active
Activity (Mus musculus [15]): Toxic
AUC [16]: > 40 ng·h/mL
Cmax [17]: > 10 ng/mL
